Measurements from ChEMBL document CHEMBL4390639, “Design, Synthesis, and Biological Evaluation of Novel Allosteric Protein Disulfide Isomerase Inhibitors” (J Med Chem, 2019).
Active and inactive are the calls of the source. The calls are words filed in the database; no cut-off is given here.

Tests used:
[1] = system: U-87 MG; experiment: Cytotoxicity against human U87MG cells assessed as inhibition of cell proliferation at 10 uM measured after 24 hrs treatment followed by 10 days by colony formation assay relative to control
[2] = system: A 172; experiment: Induction of morphological changes in human A172 cells assessed as vesicle formation at 11 uM measured after 48 hrs by Giemsa-staining based microscopic analysis; type: functional, cell-based
[3] = system: A 172; experiment: Induction of morphological changes in human A172 cells assessed as membrane blebbing at 11 uM measured after 48 hrs by Giemsa-staining based microscopic analysis; type: functional, cell-based
[4] = system: U-87 MG; experiment: Up regulation of GCNT3 gene expression in human U87MG cells at 10 uM incubated for 4 hrs followed by bromouridine addition during last 30 mins of incubation by TRIzol-reagent based Bru-Seq analysis relative to control; type: functional, U-87MG ATCC
In short: (§1)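 U87MG cells exposed to compound or DMSO vehicle for 4 h, with 2 mM bromouridine added for the final 30 min. Total RNA isolated with TRIzol; Bru-labelled nascent RNA captured on anti-BrdU antibody-conjugated magnetic beads and sequenced. Transcript abundance expressed as RPKM relative to DMSO. Experiment performed once.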

[5] = system: U-87 MG; experiment: Up regulation of DEDD2 gene expression in human U87MG cells at 10 uM incubated for 4 hrs followed by bromouridine addition during last 30 mins of incubation by TRIzol-reagent based Bru-Seq analysis relative to control; type: functional, U-87MG ATCC
In short: as §1

[6] = system: U-87 MG; experiment: Down regulation of LRRC63 gene expression in human U87MG cells at 10 uM incubated for 4 hrs followed by bromouridine addition during last 30 mins of incubation by TRIzol-reagent based Bru-Seq analysis relative to control; type: functional, U-87MG ATCC
[7] = system: U-87 MG; experiment: Down regulation of MAD2L1 gene expression in human U87MG cells at 10 uM incubated for 4 hrs followed by bromouridine addition during last 30 mins of incubation by TRIzol-reagent based Bru-Seq analysis relative to control; type: functional, U-87MG ATCC
In short: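 Nascent transcription (Bru-seq) in U87MG cells: treatment at 10 μM for 4 h, with 2 mM bromouridine added for the final 30 min. Total RNA isolated with TRIzol; Bru-labelled RNA captured using anti-BrdU antibody on magnetic beads, then sequenced. Transcript traces reported as RPKM compared with DMSO-treated cells. Single experiment.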

[8] = system: U-87 MG; experiment: Up regulation of CHAC1 gene expression in human U87MG cells at 10 uM incubated for 4 hrs followed by bromouridine addition during last 30 mins of incubation by TRIzol-reagent based Bru-Seq analysis relative to control; type: functional, U-87MG ATCC
In short: as §1

[9] = system: U-87 MG; experiment: Down regulation of E2F1 gene expression in human U87MG cells at 10 uM incubated for 4 hrs followed by bromouridine addition during last 30 mins of incubation by TRIzol-reagent based Bru-Seq analysis; type: functional, cell-based; details: U-87MG ATCC
[10] = system: U-87 MG; experiment: Up regulation of NGF gene expression in human U87MG cells at 10 uM incubated for 4 hrs followed by bromouridine addition during last 30 mins of incubation by TRIzol-reagent based Bru-Seq analysis relative to control; type: functional, U-87MG ATCC
In short: as §1

[11] = system: U-87 MG; experiment: Down regulation of CCNA2 gene expression in human U87MG cells at 10 uM incubated for 4 hrs followed by bromouridine addition during last 30 mins of incubation by TRIzol-reagent based Bru-Seq analysis relative to control; type: functional, U-87MG ATCC
[12] = system: U-87 MG; experiment: Up regulation of MMP1 gene expression in human U87MG cells at 10 uM incubated for 4 hrs followed by bromouridine addition during last 30 mins of incubation by TRIzol-reagent based Bru-Seq analysis relative to control; type: functional, U-87MG ATCC
In short: as §1

[13] = system: U-87 MG; experiment: Up regulation of ATP6 V0D2 gene expression in human U87MG cells at 10 uM incubated for 4 hrs followed by bromouridine addition during last 30 mins of incubation by TRIzol-reagent based Bru-Seq analysis relative to control; type: functional, U-87MG ATCC
In short: as §1

[14] = system: U-87 MG; experiment: Up regulation of HMOX1 gene expression in human U87MG cells at 10 uM incubated for 4 hrs followed by bromouridine addition during last 30 mins of incubation by TRIzol-reagent based Bru-Seq analysis relative to control; type: functional, U-87MG ATCC
In short: as §1

[15] = system: U-87 MG; experiment: Down regulation of ANKRD36B gene expression in human U87MG cells at 10 uM incubated for 4 hrs followed by bromouridine addition during last 30 mins of incubation by TRIzol-reagent based Bru-Seq analysis relative to control; type: functional, U-87MG ATCC
[16] = system: U-87 MG; experiment: Up regulation of BCO2 gene expression in human U87MG cells at 16 uM incubated for 4 hrs followed by bromouridine addition during last 30 mins of incubation by TRIzol-reagent based Bru-Seq analysis relative to control; type: functional, U-87MG ATCC
In short: as §1

[17] = system: U-87 MG; experiment: Up regulation of HSPA1B gene expression in human U87MG cells at 16 uM incubated for 4 hrs followed by bromouridine addition during last 30 mins of incubation by TRIzol-reagent based Bru-Seq analysis relative to control; type: functional, U-87MG ATCC
In short: as §1

[18] = system: U-87 MG; experiment: Down regulation of CYP1B1 gene expression in human U87MG cells at 16 uM incubated for 4 hrs followed by bromouridine addition during last 30 mins of incubation by TRIzol-reagent based Bru-Seq analysis relative to control; type: functional, U-87MG ATCC
[19] = system: U-87 MG; experiment: Down regulation of LIF gene expression in human U87MG cells at 16 uM incubated for 4 hrs followed by bromouridine addition during last 30 mins of incubation by TRIzol-reagent based Bru-Seq analysis relative to control; type: functional, U-87MG ATCC
[20] = system: U-87 MG; experiment: Up regulation of TXNRD1 gene expression in human U87MG cells at 16 uM incubated for 4 hrs followed by bromouridine addition during last 30 mins of incubation by TRIzol-reagent based Bru-Seq analysis relative to control; type: functional, U-87MG ATCC
[21] = system: U-87 MG; experiment: Down regulation of AC139722.1 gene expression in human U87MG cells at 16 uM incubated for 4 hrs followed by bromouridine addition during last 30 mins of incubation by TRIzol-reagent based Bru-Seq analysis relative to control; type: functional, U-87MG ATCC
In short: as §1

[22] = system: U-87 MG; experiment: Down regulation of AC010931.3 gene expression in human U87MG cells at 16 uM incubated for 4 hrs followed by bromouridine addition during last 30 mins of incubation by TRIzol-reagent based Bru-Seq analysis relative to control; type: functional, U-87MG ATCC
[23] = system: U-87 MG; experiment: Down regulation of AC007848.1 gene expression in human U87MG cells at 16 uM incubated for 4 hrs followed by bromouridine addition during last 30 mins of incubation by TRIzol-reagent based Bru-Seq analysis relative to control; type: functional, U-87MG ATCC
[24] = system: U-87 MG; experiment: Up regulation of VEGFD gene expression in human U87MG cells at 16 uM incubated for 4 hrs followed by bromouridine addition during last 30 mins of incubation by TRIzol-reagent based Bru-Seq analysis relative to control; type: functional, U-87MG ATCC
[25] = system: U-87 MG; experiment: Up regulation of NMRAL2P gene expression in human U87MG cells at 16 uM incubated for 4 hrs followed by bromouridine addition during last 30 mins of incubation by TRIzol-reagent based Bru-Seq analysis relative to control; type: functional, U-87MG ATCC
In short: as §1

[26] = system: U-87 MG; experiment: Down regulation of AC022601.1 gene expression in human U87MG cells at 16 uM incubated for 4 hrs followed by bromouridine addition during last 30 mins of incubation by TRIzol-reagent based Bru-Seq analysis relative to control; type: functional, U-87MG ATCC

For `N#Cc1cccc(/C=C/C(=O)c2ccc(O)cc2)c1`, the inhibition at 10 µM [1] was less than 40%.

In the case of `CCCCCN(CCCCC)S(=O)(=O)c1ccc(C(=O)/C=C/c2cccc(O)c2)cc1`, the Activity [2] is reported as “Active” and the Activity [3] is reported as “Active”.

With `CCCCCN(CCCCC)S(=O)(=O)c1ccc(C(=O)/C=C/c2cccc(C#N)c2)cc1` the “fold change (FC)” value [4] was 10, the “fold change (FC)” value [5] was 11 and the “fold change (FC)” value [6] was 2.5. The “fold change (FC)” value [7] was 2.4, the “fold change (FC)” value [8] was 40.9 and the Activity [9] was “Active”. The “fold change (FC)” value [10] was 10, the “fold change (FC)” value [11] was 2.3 and the “fold change (FC)” value [12] was 32.1. For the same molecule, the “fold change (FC)” value [13] was 11.9, the “fold change (FC)” value [14] was 27.6 and the “fold change (FC)” value [15] was 2.8.

In the case of `COC(=O)c1cccc(/C=C/C(=O)c2cccc(O)c2)c1`, the “fold change (FC)” value [16] is reported as 1.9, the “fold change (FC)” value [17] is reported as 10.2 and the “fold change (FC)” value [18] is reported as 2.8. For the same molecule, the “fold change (FC)” value [19] was 2.7, the “fold change (FC)” value [20] was 5.4 and the “fold change (FC)” value [21] was 4.7. For the same molecule, the “fold change (FC)” value [22] was 3.2, the “fold change (FC)” value [23] was 2.9 and the “fold change (FC)” value [24] was 6.2. The “fold change (FC)” value [25] was 15, the log2FC [25] was 4.1 and the “fold change (FC)” value [26] was 2.7.
